Data taken from ChEMBL document CHEMBL4513216, “Probing the Open Global Health Chemical Diversity Library for Multistage-Active Starting Points for Next-Generation Antimalarials” (ACS Infect Dis, 2020).

Test: Toxicity liver stage against HepG2, at 10uM
Format: cell-based
Parameters: test concentration 10 uM, cell line HepG2-A16-CD81EGFP
Conditions: human, HepG2-A16-CD81EGFP cells; read-out: INHIBITION
In short: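 Uninfected HepG2-A16-CD81EGFP cells, 3 × 10^3 per well, 1536-well, plated on prespotted compound at 10 μM final, parasite-free screening media added to match infected plates; puromycin 10 μM positive, DMSO 0.5% negative; run in parallel with 48 h PbLuc assay at 37 °C, 5% CO2; viability by CellTiter-Glo luminescence, normalized to controls.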

Structure (SMILES)	cytotoxicity at 10 µM
Fc1ccc2[nH]c([C@H]3CCN(C4CCOCC4)C3)nc2c1	1.9%
COc1ccc2c(c1)OC1(CCN(Cc3ccc(C)cc3)CC1)CC2=O	7.6%
O=C(Nc1cccnc1)N(Cc1ccccc1)C1CC1	7.78%
CN1CCCC(CNC(=O)CN(C)S(=O)(=O)c2cccnc2)C1 (stereo not given)	9.45%
Cc1nc(CN2CCN(S(=O)(=O)N3CCOCC3)CC2)oc1C	0.373%
O=C(NCC1(O)CCC1)NC(c1cc(F)ccc1F)C1CC1 (stereo not given)	-4.81%
CN(CCCNC(=O)C1CCc2cn[nH]c2C1)c1ccc(F)cc1 (stereo not given)	14.2%
COC(C)Cc1nc(-c2cnn3c(C)cc(C)nc23)no1 (stereo not given)	-8.11%
CN(CCCNC(=O)NCc1ccncc1)CC(F)(F)F	1.85%
Cc1nc(N2CCC(CC(=O)N3CCCC3)CC2)c2cnn(C)c2n1	0.866%
CS(=O)(=O)c1ccc(NC(=O)CSc2ccc3c(c2)CCC3)cc1	5.73%
COCc1nc2n(n1)CCCC2Nc1nc(C)ns1 (stereo not given)	-3.32%
O=C(CN1CCCC1Cn1cccn1)NC1CCN(C2CC2)CC1 (stereo not given)	5.77%
CCOc1ccc(CNCc2ccc(C(=O)NC)cc2)cc1OCC	-7.06%
Cc1noc(CS(=O)(=O)CC(=O)NC(C)c2ccccc2)n1 (stereo not given)	9.81%
CS(=O)(=O)CCCSCc1cc(F)cc(Br)c1	9.05%
CNS(=O)(=O)c1ccc(CNC(=O)N(CC(C)C)C(C)C)cc1	4.5%
CC(C)NC(=O)CNC(C)c1c(F)cccc1Cl (stereo not given)	7.22%
CN(C(=O)CCN1CCCC1=O)c1cc(C#N)c2ccccc2n1	3.33%
CN(C)c1cc2c(nn1)CCN(C(=O)c1cc3ccccc3[nH]c1=O)C2	3.99%
Fc1cc(CNc2nncs2)ccc1Cl	-1.74%
CN1CCN(C(CNC(=O)CCn2cccn2)c2cccs2)CC1 (stereo not given)	24.4%
CN(C)C(=O)CN1CCO[C@H]2CN(Cc3ccoc3)C[C@H]21	-108%

Structure (SMILES)	cytotoxicity at 10 µM
Cc1nnc([C@@]23CCO[C@@H]2CCN(Cc2ccc4c(c2)OCO4)C3)o1	-102%
CN(C)C(=O)C1CCC2(CCN(C(=O)Nc3ccc(F)cc3)CC2)O1 (stereo not given)	-111%
Cc1noc(C)c1C1CCCN1CCC(=O)N1CCc2ccccc2C1 (stereo not given)	2.39%
O=C(CN1CCCCC1)NCc1cccnc1-n1cnc2ccccc21	0.522%
CCC[C@H]1CN(Cc2nccn2C)C[C@@H]1NC(=O)C1(COC)CCC1	-3.7%
CC(NC(=O)c1cccc(CCC(C)(C)O)c1)c1nnc(N)s1 (stereo not given)	1.16%
COc1cccc(CC(=O)N2CCC(Cc3nnc(SC)n3C)CC2)c1	-40.2%
O=C(c1ccco1)N1CCC(n2cc(-c3ccsc3)nn2)CC1	1.41%
CNC(=O)c1ccc(C(=O)N2CCCC2c2c(C)nn(C)c2C)cn1 (stereo not given)	-12.8%
CCN(Cc1cccc2c1OCO2)C(=O)NCCOC	1.45%
O=S(=O)(CCCNC1CCc2ncnn2C1)c1ccccc1 (stereo not given)	2.53%
CCc1n[nH]c(C2CN(C(=O)c3ccnc(C4CC4)n3)CCO2)n1 (stereo not given)	2.4%
CCn1cc(CN2CCCN(C(=O)c3ccc(C)o3)CC2)cn1	-13.9%
CCc1nnc2n1CCN(C(=O)COCCc1ccccc1)C2	-8.28%
O=C([C@H]1COC[C@H]2CN(C3CCCCC3)C[C@H]21)N1CCOCC1	-110%
Cc1ccc(N2CCC3(CC2)CC(OCC(C)C)C3)nn1	-121%
CCOC1COC2(CCN(CC3CCOCC3)CC2)C1 (stereo not given)	-97.6%
CS(=O)(=O)CC(=O)N1C[C@H]2CCC[C@@]2(COCc2ccncc2)C1	-101%
CC(C)Cc1nc(-c2ccnc(N3CCNCC3)n2)no1	2.04%
COCCN1CCCn2c(nc(CNC(=O)COC)cc2=O)C1	-106%
COc1nn(C)c2c1CCCN(C(=O)c1cccc(C)n1)C2	-97.3%
CCOC1CC2(CCN(C(=O)Cc3ccccn3)CC2)C1	-90.9%
